Results collected from several papers.
Each line is one published result; the experiments were not run side by side.
Target: NAD-dependent protein deacetylase sirtuin-1 (SIRT1, Homo sapiens, UniProt Q96EB6)
Read-out: enzyme activity
Action: inhibitor
Sequence (Q96EB6 193-741, as in one of the studies): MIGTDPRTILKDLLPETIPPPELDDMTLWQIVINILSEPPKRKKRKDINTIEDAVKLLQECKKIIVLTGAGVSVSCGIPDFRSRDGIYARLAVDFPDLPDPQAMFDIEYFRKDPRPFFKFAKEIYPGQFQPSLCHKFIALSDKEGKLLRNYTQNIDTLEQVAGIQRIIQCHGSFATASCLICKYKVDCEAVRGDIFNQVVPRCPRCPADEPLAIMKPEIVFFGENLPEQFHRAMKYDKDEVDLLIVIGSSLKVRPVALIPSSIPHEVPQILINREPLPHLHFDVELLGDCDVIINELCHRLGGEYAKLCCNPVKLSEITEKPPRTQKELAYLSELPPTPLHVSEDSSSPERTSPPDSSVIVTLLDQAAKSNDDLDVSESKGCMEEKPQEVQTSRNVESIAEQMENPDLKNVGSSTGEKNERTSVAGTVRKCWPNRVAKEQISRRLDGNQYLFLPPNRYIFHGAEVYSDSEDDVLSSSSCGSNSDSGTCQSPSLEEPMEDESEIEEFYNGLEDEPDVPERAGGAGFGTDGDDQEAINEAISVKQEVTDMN

CCCCCC1CC(=O)c2ccc(F)cc2O1 (stereo not shown)  inhibition (fluorescence; 200 µM): 3.8%
CC(=S)NCCCC[C@H](NC(=O)OCc1ccccc1)C(=O)N[C@@H](Cc1c[nH]c2ccccc12)C(=O)N[C@@H](CCC(=O)O)C(N)=O  inhibition (1 µM): 83%
Ic1cccc2cnccc12  inhibition (10 µM): 2%
NC(=O)CCNC(=S)NCCCC[C@H](NS(=O)(=O)c1cccc(F)c1)C(=O)N[C@@H](Cc1c[nH]c2ccccc12)C(=O)NC1CCC1  inhibition (10 µM): 3%
Cc1ccc(C(=O)Nc2ccc(S(=O)(=O)O)c3cc(S(=O)(=O)O)cc(S(=O)(=O)O)c23)cc1NC(=O)c1cccc(NC(=O)Nc2cccc(C(=O)Nc3cc(C(=O)Nc4ccc(S(=O)(=O)O)c5cc(S(=O)(=O)O)cc(S(=O)(=O)O)c45)ccc3C)c2)c1  inhibition (10 µM): 74%
O=C(NC1CCC1)[C@H](Cc1c[nH]c2ccccc12)NC(=O)[C@H](CCCCNC(=S)NCCc1nnn[nH]1)NS(=O)(=O)c1cccc(F)c1  inhibition (10 µM): 17%
CCCCC[C@@H]1CC(=O)c2cc(Cl)cc(Br)c2O1  inhibition (fluorescence; 200 µM): 5.3%
O=C(NC1CCC1)[C@H](Cc1c[nH]c2ccccc12)NC(=O)[C@H](CCCCNC(=S)NCc1n[nH]c(=S)o1)NS(=O)(=O)c1cccc(F)c1  inhibition (30 µM): 37%
CCCCCC1C=Cc2cc(Cl)cc(Br)c2O1 (stereo not shown)  inhibition (fluorescence; 200 µM): 7.1%
CCCCCCCCCCCCNC(=S)NCCCC[C@H](NC(=O)OCc1ccccc1)C(=O)N[C@@H](Cc1c[nH]c2ccccc12)C(=O)N[C@@H](CCCNC(=N)N)C(N)=O  inhibition (1 µM): 52%
